{"source": "PubChem BioAssay AID493187", "about": "(Sanford-Burnham Center for Chemical Genomics, 2011)", "note": "The campaign covered roughly 340,000 compounds. About 190 (0.056%) were called active.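 How the source made its calls: active means activation of 40% or more at 20 µM, a change of -40% or lower; inactive means the rest.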 The full list was thinned out, with actives kept by preference.", "data": [{"target": "Hexokinase HKDC1 (Homo sapiens) (UniProt Q2TB90)", "sequence (Q2TB90 whole entry, looked up)": "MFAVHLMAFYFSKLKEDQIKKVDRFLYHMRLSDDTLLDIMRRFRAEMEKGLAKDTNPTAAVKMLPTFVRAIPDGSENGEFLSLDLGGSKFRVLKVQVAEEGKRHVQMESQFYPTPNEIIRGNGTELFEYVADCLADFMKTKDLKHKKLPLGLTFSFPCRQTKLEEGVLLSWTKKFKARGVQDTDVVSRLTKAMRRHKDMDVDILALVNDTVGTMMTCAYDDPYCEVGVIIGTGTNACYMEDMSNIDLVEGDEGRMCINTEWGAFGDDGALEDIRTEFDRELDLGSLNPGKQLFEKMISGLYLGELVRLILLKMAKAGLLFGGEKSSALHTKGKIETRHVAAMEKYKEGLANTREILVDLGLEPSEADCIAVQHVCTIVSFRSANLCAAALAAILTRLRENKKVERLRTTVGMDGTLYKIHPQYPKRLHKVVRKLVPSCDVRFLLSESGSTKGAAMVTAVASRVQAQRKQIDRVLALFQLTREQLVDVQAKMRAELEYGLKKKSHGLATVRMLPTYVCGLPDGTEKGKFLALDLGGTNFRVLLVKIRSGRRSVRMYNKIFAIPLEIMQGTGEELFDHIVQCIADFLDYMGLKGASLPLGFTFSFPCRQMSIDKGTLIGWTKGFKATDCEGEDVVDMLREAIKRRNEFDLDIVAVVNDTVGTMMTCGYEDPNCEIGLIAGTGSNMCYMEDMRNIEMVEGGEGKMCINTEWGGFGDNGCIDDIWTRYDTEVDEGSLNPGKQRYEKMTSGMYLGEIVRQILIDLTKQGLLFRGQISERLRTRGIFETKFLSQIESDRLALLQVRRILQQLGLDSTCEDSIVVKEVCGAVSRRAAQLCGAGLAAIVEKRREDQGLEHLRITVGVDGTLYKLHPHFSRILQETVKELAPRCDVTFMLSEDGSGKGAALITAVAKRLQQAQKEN", "assay": "enhancers of human HKDC1 enzyme activity – biochemical, fluorescence, uHTS, primary screen (AID 493187)", "conditions": "recombinant HKDC1, G6PDH/diaphorase resazurin fluorescence; at 20 µM; hits give low values", "how_it_was_run": "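Signal: coupled resazurin-to-resorufin fluorescence, Ex 525/Em 613 nm. Test system: in-house human HKDC1 enzyme, G6PDH and diaphorase coupling enzymes. Quantity: HKDC1 5 µg/mL. Timing: 90 min reaction at room temperature, dark.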", "values": [{"smiles": "CC(=O)OC1C2(CC3N4C(=O)C5(CO)SSC4(CC31O)C(=O)N5C)OC(C)C(C)(C)C2=O", "note": "(stereo unspecified)", "activity change, negative = activation": "-42.1% (active)"}]}]}
